From ChEMBL document CHEMBL4387708, “Enhancement of Benzothiazoles as Pteridine Reductase-1 Inhibitors for the Treatment of Trypanosomatidic Infections” (J Med Chem, 2019)
Calls of active or inactive are those of the source. The rule behind the calls is not given here.

Key:
[1] = Mitochondrial toxicity in human 786-O cells measured after 6 hrs by MitoTracker Red chloromethyl-X-rosamine based assay; type: cell-based, 786-0
[2] = molecular target: T1, Pteridine reductase 1 (Leishmania major) (UniProt Q01782); assay: Inhibition of Leishmania major pteridine reductase 1 at 50 uM using di-hydrobiopterine as substrate in presence of NADPH relative to control
T1 sequence (whole entry): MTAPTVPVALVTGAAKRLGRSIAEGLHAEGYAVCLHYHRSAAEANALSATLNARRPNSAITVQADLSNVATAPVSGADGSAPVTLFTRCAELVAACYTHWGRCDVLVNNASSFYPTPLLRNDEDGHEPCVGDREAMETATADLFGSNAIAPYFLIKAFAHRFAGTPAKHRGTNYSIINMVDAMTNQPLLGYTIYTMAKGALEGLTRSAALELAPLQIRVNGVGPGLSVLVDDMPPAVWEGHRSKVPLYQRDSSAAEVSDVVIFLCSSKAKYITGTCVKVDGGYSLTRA
How it was run: (§1)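 Photometric PTR1 assay with NADPH and dihydrobiopterin substrate. H₄B formation is coupled non-enzymatically to cytochrome c reduction, read as signal increase at 550 nm.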

[3] = Cytotoxicity against human THP1 cells after 72 hrs by MTT assay; type: cell-based, THP-1; conditions: read-out: NOAEL
[4] = tested on: Trypanosoma brucei; assay: Growth inhibition of Trypanosoma brucei bloodstream forms measured after 72 hrs by resazurin-based fluorescence assay; type: organism-based
How it was run: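 Mid-log bloodstream-form T. brucei were seeded at a final 5 x 10^3/mL in supplemented HMI-9 with serial compound dilutions. Cultures ran 72 h at 37 °C, 5% CO₂, then 4 h more after resazurin. Fluorescence was read at ex 540/em 620 nm, and EC₅₀ was fitted by non-linear regression.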

[5] = tested on: Trypanosoma brucei; assay: Inhibition of N-terminal His-tagged Trypanosoma brucei pteridine reductase 1 at 50 uM using di-hydrobiopterine as substrate measured at 1 min interval for 50 mins in presence of NADPH relative to control; how it was run: as §1
[6] = Cytotoxicity against human A549 cells after 48 hrs by Celltiter-glo assay; type: cell-based
[7] = Inhibition of N-terminal His-tagged Trypanosoma brucei pteridine reductase 1 using di-hydrobiopterine as substrate measured at 1 min interval for 50 mins in presence of NADPH; how it was run: as §1
[8] = molecular target: Cytochrome P450 2C19 (Homo sapiens, UniProt P33261); assay: Inhibition of human CYP2C19 expressed in baculovirus infected insect cells using beetle D-luciferin as substrate preincubated for 30 mins followed by NADPH addition and measured after 30 mins by CYP450-Glo assay
[9] = molecular target: Cytochrome P450 3A4 (Homo sapiens, UniProt P08684); assay: Inhibition of human CYP3A4 expressed in baculovirus infected insect cells using beetle D-luciferin as substrate preincubated for 30 mins followed by NADPH addition and measured after 30 mins by CYP450-Glo assay
[10] = Selectivity ratio of IC50 for Leishmania major pteridine reductase 1 to IC50 for N-terminal His-tagged Trypanosoma brucei pteridine reductase 1
[11] = molecular target: Cytochrome P450 2D6 (Homo sapiens, UniProt P10635); assay: Inhibition of human CYP2D6 expressed in baculovirus infected insect cells using beetle D-luciferin as substrate preincubated for 30 mins followed by NADPH addition and measured after 30 mins by CYP450-Glo assay
[12] = molecular target: Cytochrome P450 2C9 (Homo sapiens, UniProt P11712); assay: Inhibition of human CYP2C9 expressed in baculovirus infected insect cells using beetle D-luciferin as substrate preincubated for 30 mins followed by NADPH addition and measured after 30 mins by CYP450-Glo assay
[13] = molecular target: Voltage-gated inwardly rectifying potassium channel KCNH2 (Homo sapiens, UniProt Q12809); assay: Displacement of Tracer Red from human ERG by fluorescence polarization assay
[14] = molecular target: T2, Pteridine reductase 1 (Leishmania major, UniProt Q01782); assay: Inhibition of Leishmania major pteridine reductase 1 using di-hydrobiopterine as substrate in presence of NADPH; how it was run: as §1
T2 sequence (Q01782 whole entry): T1 sequence (whole entry)

[15] = tested on: Trypanosoma cruzi; assay: Growth inhibition of trypomastigote form of Trypanosoma cruzi Y infected in human U2OS cells at 50 uM measured after 72 hrs by DRAQ5 DNA dye based confocal microscopic analysis relative to control; type: organism-based; conditions: Trypanosoma cruzi, Y, U2OS, read-out: GI
[16] = tested on: Trypanosoma brucei; assay: Growth inhibition of Trypanosoma brucei bloodstream forms at 10 uM measured after 72 hrs by resazurin-based fluorescence assay relative to control; type: organism-based; conditions: Trypanosoma brucei, read-out: GI
[17] = Cytotoxicity against human U2OS cells assessed as reduction in cell number; type: cell-based
[18] = tested on: Leishmania infantum; assay: Growth inhibition of luciferase expressing Leishmania infantum axenic amastigotes infected in human THP1 cells at 10 uM measured after 72 hrs by steady-glo luminescence assay relative to control; type: organism-based; conditions: for inhibition at 10 µM: Leishmania infantum, THP-1, 72 h, read-out: GI; for growth inhibition (GI): leishmania infantum, 72 h, 10 µM
[19] = molecular target: T3, Cytochrome P450 1A2 (Homo sapiens, UniProt P05177); assay: Inhibition of human CYP1A2 expressed in baculovirus infected insect cells using beetle D-luciferin as substrate preincubated for 30 mins followed by NADPH addition and measured after 30 mins by CYP450-Glo assay
T3 sequence (P05177 whole entry): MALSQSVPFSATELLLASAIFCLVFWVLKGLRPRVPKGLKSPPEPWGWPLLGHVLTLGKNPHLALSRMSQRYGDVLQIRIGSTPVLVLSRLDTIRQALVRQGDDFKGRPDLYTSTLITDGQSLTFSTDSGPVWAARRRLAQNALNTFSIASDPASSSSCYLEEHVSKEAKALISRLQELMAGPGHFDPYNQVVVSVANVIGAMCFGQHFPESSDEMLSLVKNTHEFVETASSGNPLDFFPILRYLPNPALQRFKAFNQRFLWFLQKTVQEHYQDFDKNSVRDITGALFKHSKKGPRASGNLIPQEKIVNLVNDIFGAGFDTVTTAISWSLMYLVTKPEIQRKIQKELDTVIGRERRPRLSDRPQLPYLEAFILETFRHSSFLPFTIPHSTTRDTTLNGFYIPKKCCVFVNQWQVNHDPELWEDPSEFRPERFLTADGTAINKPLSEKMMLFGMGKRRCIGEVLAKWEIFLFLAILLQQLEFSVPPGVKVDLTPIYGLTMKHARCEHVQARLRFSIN

[20] = tested on: Trypanosoma brucei; assay: Inhibition of PTR1 in Trypanosoma brucei bloodstream forms assessed as potentiation of methotrexate-induced parasitic cell growth inhibition at 10 uM measured after 72 hrs by resazurin-based fluorescence assay (reference value: 19 +/- 6%)
How it was run: (§2)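 Bloodstream-form T. brucei resazurin assay: 72 h at 37 °C, 5% CO₂, then fluorescence at ex 540/em 620 nm. Benzothiazole was tested at 10 μM alone and with 4 μM methotrexate. The index is the combination's activity divided by the sum of the activities of 10 μM benzothiazole and 4 μM methotrexate given separately.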

[21] = tested on: Trypanosoma brucei; assay: Inhibition of PTR1 in Trypanosoma brucei bloodstream forms assessed as potentiation of methotrexate-induced parasitic cell growth inhibition by measuring potentiation index at 10 uM measured after 72 hrs by resazurin-based fluorescence assay relative to control (methotrexate); type: functional; how it was run: as §2

Sequence of Voltage-gated inwardly rectifying potassium channel KCNH2 (Q12809 whole entry): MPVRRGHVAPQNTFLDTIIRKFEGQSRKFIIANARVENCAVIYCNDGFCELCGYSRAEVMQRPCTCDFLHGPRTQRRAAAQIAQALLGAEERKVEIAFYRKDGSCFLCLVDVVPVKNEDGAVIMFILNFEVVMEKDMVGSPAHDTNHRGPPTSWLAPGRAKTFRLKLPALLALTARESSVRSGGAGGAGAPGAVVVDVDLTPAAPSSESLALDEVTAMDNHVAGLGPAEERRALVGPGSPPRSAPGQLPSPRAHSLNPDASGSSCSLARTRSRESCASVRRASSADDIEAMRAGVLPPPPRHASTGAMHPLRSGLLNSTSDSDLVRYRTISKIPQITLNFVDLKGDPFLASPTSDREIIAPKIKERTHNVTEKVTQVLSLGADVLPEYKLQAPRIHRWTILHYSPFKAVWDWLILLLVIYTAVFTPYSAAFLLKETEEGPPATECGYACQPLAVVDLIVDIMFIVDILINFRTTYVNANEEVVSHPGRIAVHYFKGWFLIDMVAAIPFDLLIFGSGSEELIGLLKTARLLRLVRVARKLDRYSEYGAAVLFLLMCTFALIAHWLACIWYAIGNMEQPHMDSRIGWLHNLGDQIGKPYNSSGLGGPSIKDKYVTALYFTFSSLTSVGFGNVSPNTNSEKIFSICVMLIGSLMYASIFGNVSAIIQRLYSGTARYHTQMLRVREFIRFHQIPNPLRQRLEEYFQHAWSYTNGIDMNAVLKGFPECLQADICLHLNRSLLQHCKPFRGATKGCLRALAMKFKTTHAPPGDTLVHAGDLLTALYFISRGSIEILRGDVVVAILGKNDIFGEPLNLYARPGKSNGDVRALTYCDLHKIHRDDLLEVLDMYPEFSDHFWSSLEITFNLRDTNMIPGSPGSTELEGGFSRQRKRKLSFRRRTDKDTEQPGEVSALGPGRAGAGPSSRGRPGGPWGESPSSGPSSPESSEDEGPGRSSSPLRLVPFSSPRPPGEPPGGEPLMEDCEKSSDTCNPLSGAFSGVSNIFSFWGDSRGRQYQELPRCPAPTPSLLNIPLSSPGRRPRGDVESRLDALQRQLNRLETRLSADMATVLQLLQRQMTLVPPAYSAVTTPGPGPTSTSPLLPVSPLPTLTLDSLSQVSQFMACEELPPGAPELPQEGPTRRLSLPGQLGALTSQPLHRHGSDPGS
Sequence of Cytochrome P450 3A4 (P08684 whole entry): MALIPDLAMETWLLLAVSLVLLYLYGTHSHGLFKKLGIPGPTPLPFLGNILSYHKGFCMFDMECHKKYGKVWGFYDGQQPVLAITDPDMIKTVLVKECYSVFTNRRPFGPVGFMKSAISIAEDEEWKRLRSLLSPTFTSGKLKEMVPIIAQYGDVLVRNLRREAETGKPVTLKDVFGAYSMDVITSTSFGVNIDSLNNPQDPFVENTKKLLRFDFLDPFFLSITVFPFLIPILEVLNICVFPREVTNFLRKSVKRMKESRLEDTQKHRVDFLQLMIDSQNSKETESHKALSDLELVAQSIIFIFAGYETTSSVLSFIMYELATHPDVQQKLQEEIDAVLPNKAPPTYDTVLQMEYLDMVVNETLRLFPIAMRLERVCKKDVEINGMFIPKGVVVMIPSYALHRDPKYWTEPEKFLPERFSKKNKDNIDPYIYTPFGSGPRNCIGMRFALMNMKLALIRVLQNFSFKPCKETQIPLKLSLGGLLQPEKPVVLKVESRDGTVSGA
Sequence of Cytochrome P450 2C19 (P33261 whole entry): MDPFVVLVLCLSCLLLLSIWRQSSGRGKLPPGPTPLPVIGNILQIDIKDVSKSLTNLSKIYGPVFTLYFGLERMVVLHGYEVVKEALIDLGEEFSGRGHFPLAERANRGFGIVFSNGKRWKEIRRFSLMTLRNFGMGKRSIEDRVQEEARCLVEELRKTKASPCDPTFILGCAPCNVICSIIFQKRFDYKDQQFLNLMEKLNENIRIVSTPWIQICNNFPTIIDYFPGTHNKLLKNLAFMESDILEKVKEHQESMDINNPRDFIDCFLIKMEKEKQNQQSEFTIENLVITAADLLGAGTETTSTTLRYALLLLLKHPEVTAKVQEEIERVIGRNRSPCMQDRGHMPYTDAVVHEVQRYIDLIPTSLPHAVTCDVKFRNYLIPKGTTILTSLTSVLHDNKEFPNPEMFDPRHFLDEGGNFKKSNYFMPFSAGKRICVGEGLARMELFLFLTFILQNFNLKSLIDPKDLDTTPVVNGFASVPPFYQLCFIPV
Sequence of Cytochrome P450 2D6 (P10635 whole entry): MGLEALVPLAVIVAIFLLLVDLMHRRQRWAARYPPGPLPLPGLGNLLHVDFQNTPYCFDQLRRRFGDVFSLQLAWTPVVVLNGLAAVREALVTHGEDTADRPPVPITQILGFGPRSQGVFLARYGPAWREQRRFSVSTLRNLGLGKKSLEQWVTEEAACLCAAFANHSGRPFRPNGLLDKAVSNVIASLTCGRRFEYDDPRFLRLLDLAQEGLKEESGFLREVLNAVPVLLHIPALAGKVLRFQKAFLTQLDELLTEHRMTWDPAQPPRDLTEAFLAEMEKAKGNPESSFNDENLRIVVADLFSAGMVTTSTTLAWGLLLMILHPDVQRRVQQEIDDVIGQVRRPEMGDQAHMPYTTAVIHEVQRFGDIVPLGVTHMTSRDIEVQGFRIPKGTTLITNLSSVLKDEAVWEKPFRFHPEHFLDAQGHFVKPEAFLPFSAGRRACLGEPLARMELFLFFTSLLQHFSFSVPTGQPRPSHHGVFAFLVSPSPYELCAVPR
Sequence of Cytochrome P450 2C9 (P11712 whole entry): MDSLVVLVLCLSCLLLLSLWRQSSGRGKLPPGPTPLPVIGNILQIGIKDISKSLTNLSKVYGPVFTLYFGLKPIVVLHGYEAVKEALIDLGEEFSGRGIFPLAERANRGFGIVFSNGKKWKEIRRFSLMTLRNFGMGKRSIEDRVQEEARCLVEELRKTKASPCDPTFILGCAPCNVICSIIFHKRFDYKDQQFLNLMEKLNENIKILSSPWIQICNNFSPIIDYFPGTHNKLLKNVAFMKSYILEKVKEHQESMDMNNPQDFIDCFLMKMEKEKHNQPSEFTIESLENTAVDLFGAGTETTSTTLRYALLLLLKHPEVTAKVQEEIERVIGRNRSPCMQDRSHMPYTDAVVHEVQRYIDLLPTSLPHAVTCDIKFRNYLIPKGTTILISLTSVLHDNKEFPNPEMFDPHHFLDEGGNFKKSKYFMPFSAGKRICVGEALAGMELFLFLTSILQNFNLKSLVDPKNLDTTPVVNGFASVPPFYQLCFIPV

Row | inhibition [2] | inhibition [5] | IC50 [7] | IC50 [8] | IC50 [9] | Ratio IC50 [10] | IC50 [11] | IC50 [12] | IC50 [19] | growth inhibition (GI) [20] | IC50 ([14]; read-out: IC50) | Structure (SMILES) | IC50 at 6 h [1] | MNTC at 72 h [3] | GI50 at 48 h [6] | IC50 [13] | inhibition at 50 µM [15] | inhibition at 10 µM [16] | GI50 [17] | Ratio [21] | growth inhibition (GI) [18] | further results
1 | inactive | > 60% | 15.9 µM | < 10 µM | < 10 µM | 2 to 100 | < 10 µM | < 10 µM | > 25 µM |  |  | COc1ccc(CN(Cc2ccc(Cl)c(Cl)c2)C(=O)c2ccc3nc(N)sc3c2)cc1OC | 10 to 25 µM | 10 to 25 µM | > 25 µM | > 25 µM | 47.9% | > 60% | > 25 µM |  |  | EC50 [4]: 9.7 µM; IC50 [14]: Not Active; inhibition at 10 µM [18]: 9%
2 | 8.7% | 11.8% |  | > 25 µM | > 25 µM | 2 to 100 | > 25 µM | > 25 µM | > 25 µM |  |  | Nc1nc2c(O)cc(C(=O)NCc3ccc(Cl)c(Cl)c3)cc2s1 | > 25 µM | > 25 µM | > 25 µM | > 25 µM | 42% | > 60% | > 25 µM |  |  | EC50 [4]: 5.9 µM; inhibition at 10 µM [18]: 24%
3 | > 60% | > 60% | 0.92 µM | < 10 µM | < 10 µM | 2 to 100 | < 10 µM | < 10 µM | 10 to 25 µM | 69% | 47.6 µM | COC(=O)c1ccc(CSc2ccc3nc(N)sc3c2)cc1 | > 25 µM | 10 to 25 µM | > 25 µM | > 25 µM | 23% | 7 to 17% | > 25 µM | 2.7 | Non-Toxic | 
4 | inactive | > 60% | 3.4 µM | < 10 µM | < 10 µM | 2 to 100 | 10 to 25 µM | > 25 µM | < 10 µM | 89% |  | Nc1nc2ccc(OCc3ccc(Cl)c(Cl)c3)cc2s1 | > 25 µM | > 25 µM | > 25 µM | > 25 µM | 7.24% | 42 to 55% | > 25 µM | 1.2 | Non-Toxic | IC50 [14]: Not Active
5 | > 60% | > 60% | 0.5 µM | > 25 µM | > 25 µM | 2 to 100 | > 25 µM | > 25 µM | > 25 µM | 33% | 1.9 µM | Nc1nc2ccc(SC(F)(F)F)cc2s1 | > 25 µM | 10 to 25 µM | < 10 µM | 10 to 25 µM | 37.4% | 11% | > 25 µM | 1.1 | Non-Toxic | 
6 | > 60% | > 60% | 0.93 µM | < 10 µM | < 10 µM | 2 to 100 | < 10 µM | > 25 µM | > 25 µM | 93% | 15.1 µM | COC(=O)C1CCN(C(=O)c2ccc(CSc3ccc4nc(N)sc4c3)cc2)CC1 | > 25 µM | > 25 µM | > 25 µM | > 25 µM | 16.3% | 42 to 53% | > 25 µM | 1.3 | Non-Toxic | 
